Measurements as given in ChEMBL document CHEMBL2384910, “Lead optimization of 5-amino-6-(2,2-dimethyl-5-oxo-4-phenylpiperazin-1-yl)-4-hydroxyhexanamides to reduce a cardiac safety issue: discovery of DS-8108b, an orally active renin inhibitor” (Bioorg Med Chem, 2013).
Where a chain is given by its changes, count along the chain named.

Key:
Rattus norvegicus [1] = test: Cardiotoxicity in Sprague-Dawley rat electrophysiology model assessed as QRS complex abnormalities at 10 mg/kg, iv; format: toxicity, organism-based; design: dose 10 mg/kg, route intravenous; settings: in vivo
Outline: (§1)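 Male Sprague-Dawley rats anesthetized with inactin 100 mg/kg ip; surface lead II ECG recorded continuously. Compounds given as iv bolus via right jugular vein catheter after stabilization; QRS complex abnormality scored as no, moderate or severe change; n = 2 at 10 mg/kg.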

[2] = biological target: T1, Renin (Macaca fascicularis) (UniProt Q6DLS0); test: Ratio of compound IC50 to aliskiren IC50 for renin in cynomolgus monkey plasma
T1 sequence (whole entry): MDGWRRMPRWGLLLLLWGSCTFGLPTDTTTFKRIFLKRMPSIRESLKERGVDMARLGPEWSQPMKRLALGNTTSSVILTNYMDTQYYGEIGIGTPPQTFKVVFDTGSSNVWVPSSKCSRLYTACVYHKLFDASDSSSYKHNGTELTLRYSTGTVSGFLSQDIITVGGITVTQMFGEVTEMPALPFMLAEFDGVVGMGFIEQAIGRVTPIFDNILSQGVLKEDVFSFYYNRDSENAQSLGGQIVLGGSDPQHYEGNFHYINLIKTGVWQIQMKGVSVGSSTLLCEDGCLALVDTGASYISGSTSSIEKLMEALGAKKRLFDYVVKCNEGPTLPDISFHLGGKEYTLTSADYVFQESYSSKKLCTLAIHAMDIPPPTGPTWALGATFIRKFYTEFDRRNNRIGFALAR

[3] = Cmax in cynomolgus monkey at 3 mg/kg, po by HPLC-MS/MS analysis; format: ADME, organism-based, Macaca fascicularis; design: dose 3 mg/kg, route oral; settings: in vivo
Outline: (§2)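 Blood sampled over 24 h, at least 7 time points; plasma levels by HPLC-MS/MS; parameters from non-compartmental analysis of concentration-time curves.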

Rattus norvegicus [4] = test: Cardiotoxicity in Sprague-Dawley rat electrophysiology model assessed as QRS complex abnormalities at 10 mg/kg, iv by ECG analysis; format: toxicity, organism-based; design: dose 10 mg/kg, route intravenous; settings: in vivo; outline: as §1
Renin [5] = biological target: T2, Renin (Homo sapiens, UniProt P00797); test: Inhibition of human recombinant renin using Arg-Glu(EDANS)-Ile-His-Pro-Phe-His-Leu-Val-Ile-His-Thr-Lys (DABCYL)-Arg as substrate incubated for 10 mins prior to substrate addition measured after 90 mins by fluorescence assay
T2 sequence (P00797 whole entry): T1 sequence (whole entry) with A68T, L214I, A235S
Outline: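 Trypsin-activated recombinant human renin in 50 mM Tris-HCl pH 7.9, 100 mM NaCl, preincubated with compound 10 min at room temperature; FRET substrate Arg-Glu(EDANS)…Lys(DABCYL)-Arg added, 90 min at 37 °C.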

[6] = AUC (0 to 24 hrs) in cynomolgus monkey at 3 mg/kg, po by HPLC-MS/MS analysis; format: ADME, organism-based, Macaca fascicularis; design: time < 24 hr, dose 3 mg/kg, route oral; settings: plasma; outline: as §2
Renin [7] = biological target: T3, Renin (Macaca fascicularis, UniProt Q6DLS0); test: Inhibition of renin in cynomolgus monkey plasma after 1 hr by RIA
T3 sequence (Q6DLS0 whole entry): T1 sequence (whole entry)
Outline: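 Pooled mixed-gender EDTA cynomolgus monkey plasma with pH adjusting solution and Inhibitor A, compound in 1% DMSO final, incubated 1 h at 37 °C. Angiotensin I by competitive RIA; uninhibited and 4 °C controls define % inhibition; IC50 from four-parameter fit; ratio is compound IC50 over aliskiren IC50 in same plasma batch; ≥2 replicates.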

Heart [8] = test: Cardiotoxicity in anesthetized New Zealand White rabbit heart assessed as prolongation of […] at 30 uM after 20 mins relative to baseline; format: toxicity, tissue-based, Oryctolagus cuniculus
Outline: (§3)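 Isolated Langendorff-perfused hearts from female NZW rabbits anesthetized with thiopental 30 mg/kg iv; heart excised into chilled Krebs-Henseleit solution. After parameters stabilized, compound perfused at 10, 30 and 100 µM for 20 min; ECG changes expressed as % change from baseline.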

Heart [9] = test: Cardiotoxicity in anesthetized New Zealand White rabbit heart assessed as prolongation of heart rate at 30 uM after 20 mins relative to baseline; format: toxicity, tissue-based, Oryctolagus cuniculus; outline: as §3
Heart [10] = test: Cardiotoxicity in anesthetized New Zealand White rabbit heart assessed as prolongation of QRS width at 30 uM after 20 mins relative to baseline; format: toxicity, tissue-based, Oryctolagus cuniculus; outline: as §3
Heart [11] = test: Cardiotoxicity in anesthetized New Zealand White rabbit heart assessed as prolongation of […] at 10 uM after 20 mins relative to baseline; format: toxicity, tissue-based, Oryctolagus cuniculus; outline: as §3
Heart [12] = test: Cardiotoxicity in anesthetized New Zealand White rabbit heart assessed as prolongation of QTc interval at 10 uM after 20 mins relative to baseline; format: toxicity, tissue-based, Oryctolagus cuniculus; outline: as §3
Heart [13] = test: Cardiotoxicity in anesthetized New Zealand White rabbit heart assessed as prolongation of QRS width at 10 uM after 20 mins relative to baseline; format: toxicity, tissue-based, Oryctolagus cuniculus; outline: as §3
Heart [14] = test: Cardiotoxicity in anesthetized New Zealand White rabbit heart assessed as prolongation of heart rate at 10 uM after 20 mins relative to baseline; format: toxicity, tissue-based, Oryctolagus cuniculus; outline: as §3
Heart [15] = test: Cardiotoxicity in anesthetized New Zealand White rabbit heart assessed as prolongation of QTc interval at 30 uM after 20 mins relative to baseline; format: toxicity, tissue-based, Oryctolagus cuniculus; outline: as §3
Heart [16] = test: Cardiotoxicity in anesthetized New Zealand White rabbit heart assessed as ventricular tachycardia and ventricular fibrillation at 30 uM after 20 mins; format: toxicity, tissue-based, Oryctolagus cuniculus; outline: as §3

SMILES	Ratio IC50 [2]	Activity (Rattus norvegicus [4])	IC50 (Renin [5])	IC50 (Renin [7])	also measured
CCN(CC)CC(=O)Nc1c(C)cccc1C [LIDOCAINE]	–	–	–	–	Activity (Rattus norvegicus [1]): Toxic
CN1CC(=O)N(c2ccccc2Cl)CC1(C)C	–	–	–	–	Activity (Rattus norvegicus [1]): Non-toxic
CC(C)[C@H](C[C@H](O)[C@@H](N)CN1CC(=O)N(c2ccccc2Cl)CC1(C)C)C(=O)N[C@H]1CC[C@H](O)CC1.O=C(O)/C=C/C(=O)O	0.8	Non-toxic	1.4 nM	4.3 nM	Cmax [3]: 19 ng/mL; AUC(0-t) at 24 h [6]: 75 ng·h/mL
CC[C@H](C[C@H](O)[C@@H](N)CN1CC(=O)N(c2ccccc2Cl)CC1(C)C)C(=O)NC1C2CC3CC1CC(C(N)=O)(C3)C2.O=C(O)/C=C/C(=O)O (stereo partly specified)	0.5	–	1.3 nM	1.2 nM	Cmax [3]: 19 ng/mL; AUC(0-t) at 24 h [6]: 90 ng·h/mL
Cc1ccc(F)cc1N1CC(C)(C)N(C[C@H](N)[C@@H](O)C[C@@H](C)C(=O)NCC(C)(C)C)CC1=O.O=C(O)/C=C/C(=O)O	0.6	Toxic	1.1 nM	3.4 nM	–
CC[C@H](C[C@H](O)[C@@H](N)CN1CC(=O)N(c2ccccc2Cl)CC1(C)C)C(=O)NCC(C)(C)CO.O=C(O)/C=C/C(=O)O	0.8	Non-toxic	1.6 nM	5.2 nM	Activity (Heart [8]): 3.4%; Activity (Heart [9]): -4.3%; Activity (Heart [10]): 1.7%; Activity (Heart [11]): -7.8%; Activity (Heart [12]): -2.1%; Activity (Heart [13]): 3.8%; Activity (Heart [14]): -3.5%; Activity (Heart [15]): -5.4%
CC[C@H](C[C@H](O)[C@@H](N)CN1CC(=O)N(c2ccccc2Cl)CC1(C)C)C(=O)NCC(C)(C)C.O=C(O)/C=C/C(=O)O	0.3	Toxic	0.8 nM	2.3 nM	–
CC(C)[C@H](C[C@H](O)[C@@H](N)CN1CC(=O)N(c2ccccc2Cl)CC1(C)C)C(=O)Nc1ccccc1.O=C(O)/C=C/C(=O)O	1.3	Toxic	1.4 nM	9.2 nM	–
CC[C@H](C[C@H](O)[C@@H](N)CN1CC(=O)N(c2cc(F)ccc2C)CC1(C)C)C(=O)N[C@H]1C2CC3CC1C[C@](O)(C3)C2.O=C(O)/C=C/C(=O)O	0.9	Non-toxic	1.6 nM	4.6 nM	–
C[C@H](C[C@H](O)[C@@H](N)CN1CC(=O)N(c2ccccc2Cl)CC1(C)C)C(=O)N[C@H]1C2CC3CC1C[C@](O)(C3)C2.O=C(O)/C=C/C(=O)O	1.6	Non-toxic	1.1 nM	7.3 nM	–
CC(C)[C@H](C[C@H](O)[C@@H](N)CN1CC(=O)N(c2ccccc2Cl)CC1(C)C)C(=O)Nc1ccc(F)cc1F.O=C(O)/C=C/C(=O)O	3	Toxic	2 nM	14 nM	–
CC(C)[C@H](C[C@H](O)[C@@H](N)CN1CC(=O)N(c2ccccc2Cl)CC1(C)C)C(=O)Nc1ccccn1.O=C(O)/C=C/C(=O)O	0.7	Toxic	1.8 nM	3.4 nM	–
CC[C@H](C[C@H](O)[C@@H](N)CN1CC(=O)N(c2cc(F)ccc2Cl)CC1(C)C)C(=O)N[C@H]1C2CC3CC1C[C@](O)(C3)C2.O=C(O)/C=C/C(=O)O	0.7	Non-toxic	1.4 nM	3.6 nM	–
CC(C)[C@H](C[C@H](O)[C@@H](N)CN1CC(=O)N(c2ccccc2Cl)CC1(C)C)C(=O)Nc1ccc(F)cn1.O=C(O)/C=C/C(=O)O	0.5	Toxic	0.9 nM	3.4 nM	Activity (Heart [11]): 64.1%; Activity (Heart [12]): 13.5%; Activity (Heart [13]): 74.7%; Activity (Heart [14]): -3.7%; Activity (Heart [16]): Toxic
Cc1cccc(NC(=O)[C@@H](C[C@H](O)[C@@H](N)CN2CC(=O)N(c3ccccc3Cl)CC2(C)C)C(C)C)n1.O=C(O)/C=C/C(=O)O	7.3	Toxic	5.6 nM	47 nM	–
CC(C)[C@H](C[C@H](O)[C@@H](N)CN1CC(=O)N(c2ccccc2Cl)CC1(C)C)C(=O)Nc1ccncc1.O=C(O)/C=C/C(=O)O	1.5	Toxic	1.6 nM	15 nM	–
CC(C)CNC(=O)C(C)(C)C[C@H](O)[C@@H](N)CN1CC(=O)N(c2cc(F)ccc2Cl)CC1(C)C.O=C(O)/C=C/C(=O)O	132	Toxic	97 nM	738 nM	–
CC[C@H](C[C@H](O)[C@@H](N)CN1CC(=O)N(c2ccccc2Cl)CC1(C)C)C(=O)Nc1ccc(F)cn1.O=C(O)/C=C/C(=O)O	0.6	Toxic	1 nM	2.1 nM	–
CC(C)CNC(=O)[C@@H](C[C@H](O)[C@@H](N)CN1CC(=O)N(c2ccccc2Cl)CC1(C)C)C(C)C.O=C(O)/C=C/C(=O)O	0.7	Toxic	1.4 nM	4 nM	–
